According to ChEMBL document CHEMBL1268887, “2-Hexadecynoic acid inhibits plasmodial FAS-II enzymes and arrests erythrocytic and liver stage Plasmodium infections” (Bioorg Med Chem, 2010):
≈ marks a conversion by molar mass, not a printed value.

Tests used:
[1] = tested on: Trypanosoma cruzi; experiment: Trypanocidal activity against intracellular amastigotes of Trypanosoma cruzi Tulahuen C2C4 expressing LacZ gene infected in rat L6 cells after 96 hrs; assay type: functional, organism-based; details: Tulahuen C2C4, L6, 96 h
[2] = tested on: Plasmodium falciparum; experiment: Selectivity ratio of IC50 for Plasmodium falciparum FabG to IC50 for Plasmodium falciparum FabI
[3] = tested on: Plasmodium falciparum; experiment: Selectivity ratio of IC50 for Plasmodium falciparum FabG to IC50 for Plasmodium falciparum FabZ
[4] = tested on: L6; experiment: Cytotoxicity against rat L6 cells after 72 hrs by microplate fluorometric analysis; assay type: cell-based; details: L6, 72 h
[5] = tested on: Plasmodium yoelii; experiment: Antimalarial activity against liver stages of Plasmodium yoelii expressing GFP infected in human HepG2:CD81 cells after 43 hrs by flow cytometry; assay type: functional, organism-based
Outline: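 HepG2:CD81 cells seeded on attachment matrix in DMEM/F12 with FBS, infected next day with 50,000 PyGFP sporozoites dissected from mosquitoes 14 days post blood meal. Compound added 2 h later from 10 mM DMSO stocks, tested at 10 to 100 μM, medium changed at 24 h, grown a further 43 h at 37 °C. GFP-positive cells counted by flow cytometry with 7-AAD; atovaquone as positive control.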

[6] = molecular target: T1, Enoyl-acyl-carrier protein reductase (Plasmodium falciparum, UniProt Q965D5); experiment: Inhibition of Plasmodium falciparum FabI by spectrophotometric analysis
T1 sequence (Q965D5 whole entry): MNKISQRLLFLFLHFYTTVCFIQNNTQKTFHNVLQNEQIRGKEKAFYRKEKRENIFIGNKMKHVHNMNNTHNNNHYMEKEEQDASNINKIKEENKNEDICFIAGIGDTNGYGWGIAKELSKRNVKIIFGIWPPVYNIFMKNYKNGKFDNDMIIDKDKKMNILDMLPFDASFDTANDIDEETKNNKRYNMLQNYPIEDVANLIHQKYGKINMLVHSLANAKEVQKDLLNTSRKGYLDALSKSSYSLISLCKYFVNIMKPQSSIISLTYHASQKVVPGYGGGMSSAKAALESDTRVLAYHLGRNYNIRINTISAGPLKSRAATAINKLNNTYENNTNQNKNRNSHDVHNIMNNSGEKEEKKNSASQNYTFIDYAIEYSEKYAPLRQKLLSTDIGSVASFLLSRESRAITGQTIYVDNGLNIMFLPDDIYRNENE

[7] = tested on: Trypanosoma brucei rhodesiense; experiment: Trypanocidal activity against bloodstream form of Trypanosoma brucei rhodesiense STIB 900 after 72 hrs; assay type: functional, organism-based; details: STIB 900, 72 h
[8] = molecular target: T2, 3-oxoacyl-acyl-carrier protein reductase (Plasmodium falciparum, UniProt Q965D6); experiment: Inhibition of Plasmodium falciparum FabG by spectrophotometric analysis
T2 sequence (Q965D6 whole entry): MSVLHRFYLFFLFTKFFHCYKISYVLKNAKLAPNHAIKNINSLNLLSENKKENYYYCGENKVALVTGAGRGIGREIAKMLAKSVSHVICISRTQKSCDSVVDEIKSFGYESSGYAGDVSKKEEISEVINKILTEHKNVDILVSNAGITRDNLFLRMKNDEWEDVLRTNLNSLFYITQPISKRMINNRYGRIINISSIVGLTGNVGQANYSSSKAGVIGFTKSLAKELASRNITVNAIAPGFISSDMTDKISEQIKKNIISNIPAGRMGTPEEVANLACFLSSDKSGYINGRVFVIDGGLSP
Outline: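 Recombinant PfFabG assayed in 20 mM HEPES pH 7.4, 150 mM NaCl, with NADPH cofactor and acetoacetyl-CoA substrate; DMSO at most 1% final. IC50 came from plotted dose-response curves.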

[9] = molecular target: T3, Fatty acid synthase (Plasmodium falciparum, UniProt Q965D7); experiment: Inhibition of Plasmodium falciparum FabZ by spectrophotometric analysis
T3 sequence (Q965D7 whole entry): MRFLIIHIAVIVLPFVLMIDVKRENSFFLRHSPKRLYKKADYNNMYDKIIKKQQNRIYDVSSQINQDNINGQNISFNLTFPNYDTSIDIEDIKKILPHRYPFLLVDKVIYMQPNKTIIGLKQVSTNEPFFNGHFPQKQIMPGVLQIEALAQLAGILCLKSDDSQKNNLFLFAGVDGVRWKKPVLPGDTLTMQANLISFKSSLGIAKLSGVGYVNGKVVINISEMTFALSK
Outline: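 Recombinant PfFabZ (0.5 μg) with 25 μM crotonoyl-CoA in 20 mM HEPES pH 7.4, 150 mM NaCl; DMSO at most 1% final. Read at 263 nm for 2 min, with epigallocatechin gallate as reference. IC50 came from plotted dose-response curves.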

[10] = tested on: Plasmodium yoelii; experiment: Antimalarial activity against liver stages of Plasmodium yoelii expressing GFP infected in human HepG2:CD81 cells after 43 hrs by immunofluorescence analysis; assay type: functional, organism-based
Outline: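 P. yoelii sporozoite-infected subconfluent HepG2:CD81 cells were kept at 37 °C in 5% CO2 and exposed to compound at up to 25 μg/ml in complete medium. After 43 h they were formalin-fixed and stained with anti-Plasmodium HSP70 mouse mAb plus rabbit anti-UIS4 or anti-FabI. About 20–25 parasites per treatment were sized at 20X against DMSO controls. The normalized reduction was used for IC50 estimation.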

[11] = tested on: Leishmania donovani; experiment: Leishmanicidal activity against axenic amastigotes of Leishmania donovani MHOM/ET/67/L82 after 72 hrs; assay type: functional, organism-based; details: MHOM/ET/67/L82, 72 h
[12] = tested on: Plasmodium falciparum; experiment: Antimalarial activity against erythrocytic stages of chloroquine and pyrimethamine-resistant Plasmodium falciparum K1 assessed as [3H]hypoxanthine incorporation after 48 hrs by liquid scintillation counting; assay type: functional, organism-based
Outline: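 K1 parasites in RPMI 1640 with 5% Albumax, no hypoxanthine, given serial dilutions; 48 h at 37 °C under reduced oxygen, then 0.5 μCi [3H]-hypoxanthine added for a further 24 h. Harvested on glass-fibre filters and counted. Counts per well expressed as percentage of untreated controls; IC50 read from plotted dose-response curves. Chloroquine as standard.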

SMILES	IC50 [1] [µg/mL]	Ratio IC50 [2]	Ratio IC50 [3]	IC50 [4] [µg/mL]	IC50 [5] [µg/mL]	IC50 [6] [µM]	IC50 [7] [µg/mL]	IC50 [8] [µM]	IC50 [9] [µM]	IC50 [10] [µg/mL]	IC50 [11] [µg/mL]	IC50 [12] [µg/mL]
O=C(Cn1ccnc1[N+](=O)[O-])NCc1ccccc1 [BENZNIDAZOLE]	0.489 (≈ 1.88 µM)											
CCCCCCC#CCCCCCCCC(=O)O	> 30	10	50	80.8 (≈ 320 µM)	> 25	11.1	3.7 (≈ 14.7 µM)	> 396	49.5	> 25	4.1 (≈ 16.2 µM)	
O=C1C(O)=C([C@H]2CC[C@H](c3ccc(Cl)cc3)CC2)C(=O)c2ccccc21 [ATOVAQUONE]					0.0025 (≈ 0.00681 µM)					0.00037 (≈ 0.00101 µM)		
COc1cc([C@@H]2c3cc4c(cc3[C@H](O)[C@H]3COC(=O)[C@H]23)OCO4)cc(OC)c1OC [PODOFILOX]				0.004 (≈ 0.00965 µM)								
CCCCCCCCCCCCCCCC(=O)O [PALMITIC ACID]	> 30			52.7 (≈ 206 µM)	> 25	> 390	30.4 (≈ 119 µM)	> 390	> 390	> 25	14.5 (≈ 56.5 µM)	3.8 (≈ 14.8 µM)
O=C(O[C@@H]1Cc2c(O)cc(O)cc2O[C@@H]1c1cc(O)c(O)c(O)c1)c1cc(O)c(O)c(O)c1 [EPIGALOCATECHIN GALLATE]									0.0654			
CCCCCCCCCCC#CCCCC(=O)O	> 30	10	50	> 90	> 25	12.3	25.5 (≈ 101 µM)	> 396	55.5	> 25	13.4 (≈ 53.1 µM)	6.6 (≈ 26.1 µM)
CCCCCCCCCCCCCCCCOP(=O)([O-])OCC[N+](C)(C)C [MILTEFOSINE]											0.26 (≈ 0.638 µM)	
CCCCCCCCCC#CCCCCC(=O)O	> 30	10	50	30.3 (≈ 120 µM)	> 25	14.3	31.7 (≈ 126 µM)	> 396	47.5	> 25	9.8 (≈ 38.8 µM)	22.5 (≈ 89.1 µM)
